Measurements from ChEMBL document CHEMBL1148407, “Macrocyclic polyamines deplete cellular ATP levels and inhibit cell growth in human prostate cancer cells” (2004).

How the values were obtained:
DuPro [1] = experiment: Macrocycle level in DuPro cells in 3 days after treatment with 0.5 uM concentration of the compound; Macrocycle level measured in per 10 lakh cells; format: functional, Homo sapiens
Procedure, shortened: (§1)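 Log-phase DuPro cells grown in RPMI 1640 with 10% fetal calf serum were exposed to macrocycle at 0.5–4 μM for 3 or 5 days, harvested with trypsin/EDTA and counted. About 1×10^6 cells were washed in cold PBS, extracted in 2% perchloric acid and sonicated. Supernatant was dansylated (modified for ring NH) and analysed by C-18 HPLC with fluorescence detection. Untreated controls were run per experiment.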

DuPro [2] = experiment: Macrocycle level in DuPro cells in 3 days after treatment with 2 uM concentration of the compound; Macrocycle level measured in per 10 lakh cells; format: functional, Homo sapiens; procedure, shortened: as §1
DuPro [3] = experiment: Macrocycle level in DuPro cells in 5 days after treatment with 0.5 uM concentration of the compound; Macrocycle level measured in per 10 lakh cells; format: functional, Homo sapiens; procedure, shortened: as §1
DuPro [4] = experiment: Macrocycle level in DuPro cells in 5 days after treatment with 2 uM concentration of the compound; Macrocycle level measured in per 10 lakh cells; format: functional, Homo sapiens; procedure, shortened: as §1
DuPro [5] = experiment: Spermine level in DuPro cells in 3 days after treatment with 0.5 uM concentration of the compound; Sm level measured in per 10 lakh cells; format: functional, Homo sapiens; procedure, shortened: as §1
DuPro [6] = experiment: Spermidine level in DuPro cells in 5 days after treatment with 0.5 uM concentration of the compound; Spd level measured in per 10 lakh cells; format: functional, Homo sapiens; procedure, shortened: as §1
PC-3 = experiment: Inhibitory effect against growth of PC-3 human prostate cancer cell line; format: functional; conditions: read-out: ID50 (the source's name)
Procedure, shortened: (§2)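 MTT growth assay. Trypsinized cells, 500 per well, seeded and incubated overnight at 37 °C in humidified 95% air/5% CO2. Serial macrocycle dilutions added, each concentration in quadruplicate, buffer controls in the outer columns, 6 days (144 h) of exposure. MTT 5 mg/mL added for 4 h, then overnight lysis in SDS/DMF/acetic acid buffer pH 4.8. Absorbance at 570 nm; ID50 derived.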

DuPro [7] = experiment: Macrocycle level in DuPro cells in 3 days after treatment with 1 uM concentration of the compound; Macrocycle level measured in per 10 lakh cells; format: functional, Homo sapiens; procedure, shortened: as §1
DuPro [8] = experiment: Macrocycle level in DuPro cells in 5 days after treatment with 1 uM concentration of the compound; Macrocycle level measured in per 10 lakh cells; format: functional, Homo sapiens; procedure, shortened: as §1
DuPro [9] = experiment: Spermine level in DuPro cells in3 days after treatment with 1 uM concentration of the compound; Sm level measured in per 10 lakh cells; format: functional, Homo sapiens; procedure, shortened: as §1
DuPro [10] = experiment: Macrocycle level in DuPro cells at 3 days after treatment with 2 uM concentration of the compound; Macrocycle level measured in per 10 lakh cells; format: functional, Homo sapiens; procedure, shortened: as §1
DuPro [11] = experiment: Macrocycle level in DuPro cells at 5 days after treatment with 1 uM concentration of the compound; Macrocycle level measured in per 10 lakh cells; format: functional, Homo sapiens; procedure, shortened: as §1
DuPro [12] = experiment: Macrocycle level in DuPro cells at 5 days after treatment with 2 uM concentration of the compound; Macrocycle level measured in per 10 lakh cells; format: functional, Homo sapiens; procedure, shortened: as §1
DuPro [13] = experiment: Putrescine level in DuPro cells at 3 days after treatment with 2 uM concentration of the compound; Put level measured in per 10 lakh cells; format: functional, Homo sapiens; procedure, shortened: as §1
DuPro [14] = experiment: Putrescine level in DuPro cells at 5 days after treatment with 2 uM concentration of the compound; Put level measured in per 10 lakh cells; format: functional, Homo sapiens; procedure, shortened: as §1
DuPro [15] = experiment: Spermine level in DuPro cells at 3 days after treatment with 2 uM concentration of the compound; Sm level measured in per 10 lakh cells; format: functional, Homo sapiens; procedure, shortened: as §1
DuPro [16] = experiment: Spermine level in DuPro cells in 5 days after treatment with 1 uM concentration of the compound; Sm level measured in per 10 lakh cells; format: functional, Homo sapiens; procedure, shortened: as §1
DuPro [17] = experiment: Macrocycle level in DuPro cells at 3 days after treatment with 1 uM concentration of the compound; Macrocycle level measured in per 10 lakh cells; format: functional, Homo sapiens; procedure, shortened: as §1
DuPro [18] = experiment: Spermidine level in DuPro cells in 3 days after treatment with 1 uM concentration of the compound; Spd level measured in per 10 lakh cells; format: functional, Homo sapiens; procedure, shortened: as §1
DuPro [19] = experiment: Spermidine level in DuPro cells in 5 days after treatment with 1 uM concentration of the compound; Spd level measured in per 10 lakh cells; format: functional, Homo sapiens; procedure, shortened: as §1
DuPro [20] = experiment: Spermidine level in DuPro cells at 3 days after treatment with 2 uM concentration of the compound; Spd level measured in per 10 lakh cells; format: functional, Homo sapiens; procedure, shortened: as §1
DuPro [21] = experiment: Spermidine level in DuPro cells at 5 days after treatment with 2 uM concentration of the compound; Spd level measured in per 10 lakh cells; format: functional, Homo sapiens; procedure, shortened: as §1
DuPro [22] = experiment: Putrescine level in DuPro cells in 3 days after treatment with 1 uM concentration of the compound; Put level measured in per 10 lakh cells; format: functional, Homo sapiens; procedure, shortened: as §1
DuPro [23] = experiment: Spermine level in DuPro cells at 5 days after treatment with 2 uM concentration of the compound; Sm level measured in per 10 lakh cells; format: functional, Homo sapiens; procedure, shortened: as §1
DuPro [24] = experiment: Macrocycle level in DuPro cells in 3 days after treatment with 4 uM concentration of the compound; Macrocycle level measured in per 10 lakh cells; format: functional, Homo sapiens; procedure, shortened: as §1
DuPro [25] = experiment: Macrocycle level in DuPro cells in 5 days after treatment with 4 uM concentration of the compound; Macrocycle level measured in per 10 lakh cells; format: functional, Homo sapiens; procedure, shortened: as §1
DuPro [26] = experiment: Inhibitory effect against growth of DuPro human prostate cancer cell line; format: functional; conditions: read-out: ID50 (the source's name); procedure, shortened: as §2

`CCCCCCCCCCCCCC1CC(=O)NCCCNCCCNCCCN1.Cl.Cl.Cl` (stereo unspecified) was tested. Which Polyamine level (DuPro [1]) did it give?
The Polyamine level was 47.57 nM.

What about the Polyamine level (DuPro [2]) of the same compound?
Its Polyamine level is 49.07 nM.

And the Polyamine level (DuPro [3])?
The Polyamine level was 35.91 nM.

What about the Polyamine level (DuPro [4]) of the same compound?
The Polyamine level was 42.34 nM.

What about the Polyamine level (DuPro [5]) of the same compound?
The Polyamine level was 3 pM.

How did the Polyamine level (DuPro [1]) turn out when `CCCCCCCCCCCCCC1CC(=O)NCCCNCCCCCNCCCN1.Cl.Cl.Cl` (stereo unspecified) was run?
The Polyamine level was 26.96 nM.

What about the Polyamine level (DuPro [2]) of the same compound?
The Polyamine level was 17.2 nM.

What about the Polyamine level (DuPro [3]) of the same compound?
The Polyamine level was 26.84 nM.

What about the Polyamine level (DuPro [4]) of the same compound?
Its Polyamine level is 10.24 nM.

And the Polyamine level (DuPro [6])?
The Polyamine level was 5 pM.

What about the IC50 (PC-3) of the same compound?
The IC50 was 1140 nM.

Which Polyamine level (DuPro [7]) does the source give for `CCCCCCCCCCCCCC1CC(=O)NCCCNCCCCNCCCN1.Cl.Cl.Cl` (stereo unspecified) here?
Its Polyamine level is 2.79 nM.

And the Polyamine level (DuPro [2])?
The Polyamine level was 25.07 nM.

And the Polyamine level (DuPro [8])?
The Polyamine level was 17.2 nM.

What about the Polyamine level (DuPro [4]) of the same compound?
Its Polyamine level is 21.47 nM.

`CCCCCCCCCCCCCC1CC(=O)NCCCNCCCNCCCNCCCN1.Cl.Cl.Cl.Cl` (stereo unspecified) was tested. Which Polyamine level (DuPro [9]) did it give?
The Polyamine level was 0.088 nM.

What about the Polyamine level (DuPro [10]) of the same compound?
Its Polyamine level is 5.99 nM.

What about the Polyamine level (DuPro [11]) of the same compound?
The Polyamine level was 46.77 nM.

What about the Polyamine level (DuPro [12]) of the same compound?
The Polyamine level was 49.31 nM.

What about the Polyamine level (DuPro [13]) of the same compound?
The Polyamine level was 0.02 nM.

What about the Polyamine level (DuPro [14]) of the same compound?
Its Polyamine level is 0.011 nM.

And the Polyamine level (DuPro [15])?
Its Polyamine level is 0.094 nM.

What about the Polyamine level (DuPro [16]) of the same compound?
Its Polyamine level is 0.043 nM.

What about the Polyamine level (DuPro [17]) of the same compound?
The Polyamine level was 10.09 nM.

And the Polyamine level (DuPro [18])?
Its Polyamine level is 0.029 nM.

And the Polyamine level (DuPro [19])?
Its Polyamine level is 0.014 nM.

And the Polyamine level (DuPro [20])?
Its Polyamine level is 0.027 nM.

And the Polyamine level (DuPro [21])?
The Polyamine level was 0.018 nM.

What about the Polyamine level (DuPro [22]) of the same compound?
The Polyamine level was 4 pM.

What about the Polyamine level (DuPro [23]) of the same compound?
Its Polyamine level is 0.053 nM.

Which results are given for `CCCCCCCCCCCCCC1CC(=O)NCCCNCCCCN1.Cl.Cl` (stereo unspecified)?
Polyamine level (DuPro [7]): 17 nM; Polyamine level (DuPro [24]): 22.1 nM; Polyamine level (DuPro [8]): 24 nM; Polyamine level (DuPro [25]): 32 nM; IC50 (DuPro [26]): 1800 nM; IC50 (PC-3): 1700 nM
